From ChEMBL document CHEMBL3407461 (J Med Chem, 2014)

Legend:
[1] = biological target: T1, Adenosine receptor A1 (Homo sapiens) (UniProt P30542); test: Displacement of [3H]R-PIA from human recombinant A1 adenosine receptor expressed in CHO cells at 10 uM after 60 mins by liquid scintillation counting; format: cell-based
T1 sequence (whole entry): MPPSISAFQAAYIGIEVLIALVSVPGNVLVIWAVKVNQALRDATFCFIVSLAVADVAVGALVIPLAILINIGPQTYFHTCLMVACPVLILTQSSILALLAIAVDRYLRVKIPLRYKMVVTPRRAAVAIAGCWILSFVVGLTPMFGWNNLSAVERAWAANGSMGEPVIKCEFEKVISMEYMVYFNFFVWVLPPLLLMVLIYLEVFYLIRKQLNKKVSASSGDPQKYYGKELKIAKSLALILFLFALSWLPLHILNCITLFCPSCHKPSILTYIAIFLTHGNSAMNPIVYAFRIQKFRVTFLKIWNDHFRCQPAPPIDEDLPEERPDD

CHO = test: Selectivity ratio of Ki for mouse A3 adenosine receptor expressed in HEK293 cells to Ki for human recombinant A3 adenosine receptor expressed in CHO cells; format: cell-based
Mus musculus [2] = test: Antinociceptive activity in chronic constriction injury neutropathic pain CD-1 mouse model assessed as maximum protection on ipsilateral hind paw at 3 umol/kg, po after 30 mins to 5 hrs post dose relative to control; format: functional; conditions: CD-1, po
Mus musculus [3] = test: Antinociceptive activity in chronic constriction injury neutropathic pain CD-1 mouse model at 3 umol/kg, po after 3 hrs post dose relative to control; format: functional
Mus musculus [4] = test: Antinociceptive activity in chronic constriction injury neutropathic pain CD-1 mouse model assessed as time for peak protection at 3 umol/kg, po; format: functional
Outline: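 Male CD-1 mice (25−30 g), chronic constriction injury of left sciatic nerve (Bennett model) under isoflurane. Dosed by gavage (3 μmol/kg, 0.2 mL) at peak mechano-allodynia on day 7; vehicle 10% DMSO in 0.5% methylcellulose. Paw withdrawal threshold (g) measured on the ipsilateral hind paw from 30 min to 5 h post dose. Expressed as % reversal, mean ± SEM over n animals.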

[5] = biological target: Adenosine receptor A2a (Homo sapiens) (UniProt P29274); test: Displacement of [3H]CGS21680 from human recombinant A2A adenosine receptor expressed in HEK293 cells at 10 uM after 60 mins by liquid scintillation counting; format: cell-based
[6] = biological target: T2, Adenosine receptor A1 (Mus musculus) (UniProt Q60612); test: Displacement of [125I]I-AB-MECA from mouse A1 adenosine receptor expressed in HEK293 cells at 10 uM after 60 mins by liquid scintillation counting
T2 sequence (whole entry): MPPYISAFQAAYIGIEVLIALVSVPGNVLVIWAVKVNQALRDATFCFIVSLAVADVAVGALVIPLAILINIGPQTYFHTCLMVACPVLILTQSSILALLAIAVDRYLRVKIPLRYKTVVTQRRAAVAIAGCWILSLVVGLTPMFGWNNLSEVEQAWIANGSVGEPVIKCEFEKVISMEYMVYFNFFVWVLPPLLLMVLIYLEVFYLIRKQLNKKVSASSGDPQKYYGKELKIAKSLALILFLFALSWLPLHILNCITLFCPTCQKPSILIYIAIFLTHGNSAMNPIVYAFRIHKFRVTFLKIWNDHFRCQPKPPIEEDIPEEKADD

[7] = biological target: Voltage-gated inwardly rectifying potassium channel KCNH2 (Homo sapiens, UniProt Q12809); test: Inhibition of human ERG by PDSP screening
[8] = biological target: T3, Adenosine receptor A3 (Mus musculus) (UniProt Q61618); test: Agonist activity at mouse A3 adenosine receptor expressed in HEK293 cells assessed as inhibition of forskolin-stimulated cAMP production after 15 mins relative to control; format: functional, cell-based
T3 sequence (whole entry): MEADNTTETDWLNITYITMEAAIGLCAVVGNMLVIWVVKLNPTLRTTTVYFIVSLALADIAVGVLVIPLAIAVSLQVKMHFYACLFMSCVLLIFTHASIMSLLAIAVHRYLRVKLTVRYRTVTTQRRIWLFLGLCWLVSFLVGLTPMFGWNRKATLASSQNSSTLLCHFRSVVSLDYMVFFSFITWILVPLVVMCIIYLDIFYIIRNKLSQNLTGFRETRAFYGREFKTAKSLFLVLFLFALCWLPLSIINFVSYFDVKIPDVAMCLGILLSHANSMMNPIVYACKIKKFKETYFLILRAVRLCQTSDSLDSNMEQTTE
Outline: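 2 × 10^5 cells/tube, coincubated with forskolin 10 μM plus ligand for 15 min at 37 °C with shaking. Stopped with HCl. cAMP in supernatant measured by competitive binding.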

[9] = biological target: Adenosine receptor A2a (Mus musculus) (UniProt Q60613); test: Displacement of [3H]CGS21680 from mouse A2A adenosine receptor expressed in HEK293 cells at 10 uM after 60 mins by liquid scintillation counting; format: cell-based
Chain of Adenosine receptor A2a (Mus musculus) (Q60613 whole entry): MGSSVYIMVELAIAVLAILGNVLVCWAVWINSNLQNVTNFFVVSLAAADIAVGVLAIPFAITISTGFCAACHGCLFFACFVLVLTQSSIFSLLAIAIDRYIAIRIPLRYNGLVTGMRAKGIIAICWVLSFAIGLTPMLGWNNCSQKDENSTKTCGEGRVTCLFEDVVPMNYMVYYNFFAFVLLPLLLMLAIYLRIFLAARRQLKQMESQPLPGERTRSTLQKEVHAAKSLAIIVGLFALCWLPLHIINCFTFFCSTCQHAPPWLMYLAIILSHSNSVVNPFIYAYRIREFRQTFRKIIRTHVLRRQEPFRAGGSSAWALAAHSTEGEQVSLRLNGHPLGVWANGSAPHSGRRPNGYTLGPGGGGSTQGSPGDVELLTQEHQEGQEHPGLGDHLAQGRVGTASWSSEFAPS

Chain of Adenosine receptor A2a (Homo sapiens) (P29274 whole entry): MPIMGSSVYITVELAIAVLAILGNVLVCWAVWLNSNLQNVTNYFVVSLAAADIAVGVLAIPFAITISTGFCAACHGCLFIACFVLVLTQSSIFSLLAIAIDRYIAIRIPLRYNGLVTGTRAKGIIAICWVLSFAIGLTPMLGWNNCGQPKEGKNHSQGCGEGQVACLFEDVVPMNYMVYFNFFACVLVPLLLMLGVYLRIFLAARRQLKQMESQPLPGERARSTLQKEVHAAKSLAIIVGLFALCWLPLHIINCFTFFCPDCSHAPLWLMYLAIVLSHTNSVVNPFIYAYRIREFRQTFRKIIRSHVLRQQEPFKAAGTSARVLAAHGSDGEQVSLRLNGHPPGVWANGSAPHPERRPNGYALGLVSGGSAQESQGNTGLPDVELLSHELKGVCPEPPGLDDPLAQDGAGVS
Chain of Voltage-gated inwardly rectifying potassium channel KCNH2 (Q12809 whole entry): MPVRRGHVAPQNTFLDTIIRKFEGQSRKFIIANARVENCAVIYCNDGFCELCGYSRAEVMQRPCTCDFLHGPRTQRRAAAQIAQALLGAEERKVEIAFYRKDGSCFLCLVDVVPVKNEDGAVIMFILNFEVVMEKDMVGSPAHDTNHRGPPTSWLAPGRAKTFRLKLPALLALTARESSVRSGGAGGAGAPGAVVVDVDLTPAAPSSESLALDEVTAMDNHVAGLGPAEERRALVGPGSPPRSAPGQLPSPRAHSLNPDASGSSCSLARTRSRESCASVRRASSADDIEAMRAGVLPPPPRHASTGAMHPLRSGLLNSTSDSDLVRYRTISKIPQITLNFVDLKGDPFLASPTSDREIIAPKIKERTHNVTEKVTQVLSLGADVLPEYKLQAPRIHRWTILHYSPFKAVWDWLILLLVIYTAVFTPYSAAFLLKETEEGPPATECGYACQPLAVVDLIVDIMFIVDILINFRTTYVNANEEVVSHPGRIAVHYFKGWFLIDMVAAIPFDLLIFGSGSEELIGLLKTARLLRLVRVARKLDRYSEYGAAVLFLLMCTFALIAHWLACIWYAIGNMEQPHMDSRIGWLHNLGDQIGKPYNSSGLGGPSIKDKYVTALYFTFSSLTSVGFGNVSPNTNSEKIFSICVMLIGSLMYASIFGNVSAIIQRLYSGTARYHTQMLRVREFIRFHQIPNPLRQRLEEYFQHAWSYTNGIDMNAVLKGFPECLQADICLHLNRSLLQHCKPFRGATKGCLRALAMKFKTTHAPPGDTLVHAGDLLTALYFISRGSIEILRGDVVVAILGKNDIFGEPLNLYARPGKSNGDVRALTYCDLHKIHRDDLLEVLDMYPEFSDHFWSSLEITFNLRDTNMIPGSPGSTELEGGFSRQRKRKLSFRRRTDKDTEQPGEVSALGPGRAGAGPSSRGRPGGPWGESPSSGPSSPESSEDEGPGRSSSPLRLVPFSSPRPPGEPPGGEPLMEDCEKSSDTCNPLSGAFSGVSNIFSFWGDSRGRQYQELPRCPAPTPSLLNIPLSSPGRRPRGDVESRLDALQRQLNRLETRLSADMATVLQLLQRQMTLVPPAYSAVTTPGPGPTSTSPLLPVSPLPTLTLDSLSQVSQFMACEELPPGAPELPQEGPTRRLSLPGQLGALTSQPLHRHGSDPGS

inhibition [1] | inhibition [5] | inhibition [6] | Imax [8] | inhibition [9] | SMILES | Ratio Ki (CHO) | Emax at 3 µmol/kg (Mus musculus [2]) | Activity (Mus musculus [3]) | Time (Mus musculus [4]) | IC50 [7]
27% |  |  |  |  | CNC(=O)[C@@]12C[C@@H]1[C@@H](n1cnc3c(NC)nc(C#Cc4ccc(F)cc4)nc31)[C@H](O)[C@@H]2O | > 30 | 72% | 10.4% | 1 h | 
25% | 27% |  |  |  | CNC(=O)[C@@]12C[C@@H]1[C@@H](n1cnc3c(NC)nc(C#Cc4ncccn4)nc31)[C@H](O)[C@@H]2O |  | 92.3% |  | 0.5 h | 
16% | 11% |  |  |  | CNC(=O)[C@@]12C[C@@H]1[C@@H](n1cnc3c(NC)nc(C#Cc4ccc(CO)cc4)nc31)[C@H](O)[C@@H]2O |  |  |  | 1 h | 
8% | 26% |  |  |  | CNC(=O)[C@@]12C[C@@H]1[C@@H](n1cnc3c(NC)nc(C#Cc4cccc(OC)c4)nc31)[C@H](O)[C@@H]2O |  |  |  | 0.5 h | 
38% | 15% |  |  |  | CNC(=O)[C@@]12C[C@@H]1[C@@H](n1cnc3c(NC)nc(C#CC4CC4)nc31)[C@H](O)[C@@H]2O |  | 54.6% | 19.1% | 1 h | 
18% | 4% |  |  |  | CCc1ccc(C#Cc2nc(NC)c3ncn([C@H]4[C@H](O)[C@H](O)[C@]5(C(=O)NC)C[C@H]45)c3n2)o1 |  |  |  | 1 h | 
15% | 2% |  |  |  | CNC(=O)[C@@]12C[C@@H]1[C@@H](n1cnc3c(NC)nc(C#Cc4ccncc4)nc31)[C@H](O)[C@@H]2O |  |  |  | 1 h | 
15% | 45% |  |  |  | CNC(=O)[C@@]12C[C@@H]1[C@@H](n1cnc3c(NC)nc(C#CC4CCCCC4)nc31)[C@H](O)[C@@H]2O |  | 64.1% |  | 1 h | 
 |  |  |  |  | CNC(=O)[C@H]1O[C@@H](n2cnc3c(NCc4cccc(I)c4)ncnc32)[C@H](O)[C@@H]1O [IB-MECA] |  | 94.1% | 38.7% | 1 h | 
15% | 21% |  |  |  | CNC(=O)[C@@]12C[C@@H]1[C@@H](n1cnc3c(NC)nc(C#Cc4cc(C)c(C)o4)nc31)[C@H](O)[C@@H]2O |  |  |  | 1 h | 
11% | 3% |  |  |  | CNC(=O)[C@@]12C[C@@H]1[C@@H](n1cnc3c(NC)nc(C#Cc4ccsc4)nc31)[C@H](O)[C@@H]2O |  |  |  | 0.5 h | 
18% |  |  |  |  | CNC(=O)[C@@]12C[C@@H]1[C@@H](n1cnc3c(NC)nc(C#Cc4ccccc4)nc31)[C@H](O)[C@@H]2O |  | 44.1% | 5% | 0.5 h | 
16% | 12% |  |  |  | CNC(=O)[C@@]12C[C@@H]1[C@@H](n1cnc3c(NC)nc(C#Cc4cccnc4)nc31)[C@H](O)[C@@H]2O |  |  |  | 0.5 h | 
 |  | 16% |  |  | CNC(=O)[C@@]12C[C@@H]1[C@@H](n1cnc3c(NCc4cccc(Cl)c4)nc(C#Cc4ccc(F)c(F)c4)nc31)[C@H](O)[C@@H]2O |  |  | 23.7% | 1 h | 12.2 µM
10% | 12% |  |  |  | CNC(=O)[C@@]12C[C@@H]1[C@@H](n1cnc3c(NC)nc(C#Cc4cccc(C(F)(F)F)c4)nc31)C(O)C2O (single isomer, unassigned) |  |  |  | 0.5 h | 
13% | 18% |  |  |  | CNC(=O)[C@@]12C[C@@H]1[C@@H](n1cnc3c(NC)nc(C#Cc4cc5ccccc5o4)nc31)[C@H](O)[C@@H]2O |  | 87.4% |  | 1 h | 
20% |  |  |  |  | CNC(=O)[C@@]12C[C@@H]1[C@@H](n1cnc3c(NC)nc(C#Cc4ccccc4F)nc31)[C@H](O)[C@@H]2O |  | 56% | 9.8% | 0.5 h | 
13% |  |  |  |  | CNC(=O)[C@@]12C[C@@H]1[C@@H](n1cnc3c(NC)nc(C#Cc4ccc(Cl)cc4)nc31)[C@H](O)[C@@H]2O |  | 40.4% | 4.6% | 0.5 h | 
13% |  |  |  |  | CNC(=O)[C@@]12C[C@@H]1[C@@H](n1cnc3c(NC)nc(C#Cc4ccccn4)nc31)[C@H](O)[C@@H]2O |  | 31.8% | 0% | 0.5 h | 
31% | 8% |  |  |  | CNC(=O)[C@@]12C[C@@H]1[C@@H](n1cnc3c(NC)nc(C#Cc4nccs4)nc31)[C@H](O)[C@@H]2O |  | 53.2% | 12.7% | 1 h | 
18% | 21% |  |  |  | CNC(=O)[C@@]12C[C@@H]1[C@@H](n1cnc3c(NC)nc(C#Cc4ccc(-c5ccccc5)cc4)nc31)[C@H](O)[C@@H]2O |  | 57.7% | 14.3% | 1 h | 
11% | 13% |  |  |  | CNC(=O)[C@@]12C[C@@H]1[C@@H](n1cnc3c(NC)nc(C#Cc4cccnn4)nc31)[C@H](O)[C@@H]2O |  |  |  | 0.5 h | 
14% |  |  |  |  | CNC(=O)[C@@]12C[C@@H]1[C@@H](n1cnc3c(NC)nc(C#Cc4cccc(F)c4)nc31)[C@H](O)[C@@H]2O |  | 46.3% | 12.4% | 1 h | 
12% | 20% |  |  |  | CNC(=O)[C@@]12C[C@@H]1[C@@H](n1cnc3c(NC)nc(C#Cc4ccccc4OC)nc31)[C@H](O)[C@@H]2O |  | 64.3% |  | 1 h | 
25% | 20% | 47% | 28% | 3% | CNC(=O)[C@@]12C[C@@H]1[C@@H](n1cnc3c(NC)nc(C#Cc4cccs4)nc31)[C@H](O)[C@@H]2O |  | 100% |  | 1 h | 
10% | 24% |  |  |  | CNC(=O)[C@@]12C[C@@H]1[C@@H](n1cnc3c(NC)nc(C#Cc4ccc(OC)cc4)nc31)[C@H](O)[C@@H]2O |  |  |  | 0.5 h | 
22% |  |  |  |  | CNC(=O)[C@@]12C[C@@H]1[C@@H](n1cnc3c(NC)nc(C#Cc4ccccc4Cl)nc31)[C@H](O)[C@@H]2O | > 30 | 27.5% | 10.6% | 0.5 h | 
30% | 19% |  |  |  | CNC(=O)[C@@]12C[C@@H]1[C@@H](n1cnc3c(NC)nc(C#Cc4cc[nH]n4)nc31)[C@H](O)[C@@H]2O |  |  |  | 0.5 h | 
